S1P3 ag: agonists of human S1P3 receptor. S1P3 NFAT-BLA reporter cells, agonism, FRET ratio; relative to 1 µM S1P, basal subtracted. 60,000 compounds, 0.1% hits. AID 373. activation, % at 4.5 µM;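 active = activation above the screen-wide mean plus 3 SD, cut at about 4.5% in these data, passing the limit was not always enough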
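Assay system: CHO cells stably expressing human S1P3, Gα16 and NFAT-β-lactamase reporter. Timing: overnight plating, 4 h compound 37 °C, 2 h substrate RT. Signal: β-lactamase FRET emission ratio 460/535 nm. Measure: percent activation versus median 1 µM S1P response, basal-subtracted, per plate. Repeats: primary screen single test, confirmation screen in triplicate.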
D1 mod: allosteric modulators of human D1 dopamine receptor. P21728. HEK293 D1, CRE-luciferase, dopamine EC30 potentiation; actives deviate in either direction. B-score at 10 µM. 58,000 compounds, 5.9% hits. AID 641;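 active = luminescence count or its row- and column-corrected plate score outside the 99.7% band of the plate's sample wells, on either side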
S1P1 ag-PAM: S1P1 (human) agonism or agonism potentiation | S1P1 CRE-bla cells, forskolin, beta-lactamase FRET, potentiator mode; S1P1 agonist co-added at EC20, 2 nM; 100% = saturating reference agonist, 0% = basal | activation, % at 9.5 µM | 56,000 compounds, 0.57% hits;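 active = activation above a cutoff set at the mean activation of all tested compounds plus 3 SD, cut at about 54% in these data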;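 also: forskolin at 4 µM as EC80 and the EC20 agonist is SEW2871; 100% = SEW2871 at its EC100 plus forskolin at EC80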
M1 ag: activates the M1 muscarinic receptor; CHO-M1 cells, Fluo-4 calcium fluorescence, agonist mode; active compounds read high; B-score at 10 µM; 64,000 compounds, 3% hits; AID 626;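 active = fluorescence rise, raw or as B-score row- and column-corrected plate score, outside the 99.7% band of its plate's samples, either direction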
M1 antag: blocks the rat M1 muscarinic receptor response to acetylcholine. P08482. 64,000 compounds, 3.4% hits. CHO-M1 cells, Fluo-4 calcium, ACh EC80 antagonist mode; active compounds read low. B-score at 10 µM. AID 628;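 active = calcium fluorescence response, raw or row-and-column corrected B-score, differing from the plate sample mean either way at a set confidence level, mostly lower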
Target sequence (P08482 whole entry, looked up): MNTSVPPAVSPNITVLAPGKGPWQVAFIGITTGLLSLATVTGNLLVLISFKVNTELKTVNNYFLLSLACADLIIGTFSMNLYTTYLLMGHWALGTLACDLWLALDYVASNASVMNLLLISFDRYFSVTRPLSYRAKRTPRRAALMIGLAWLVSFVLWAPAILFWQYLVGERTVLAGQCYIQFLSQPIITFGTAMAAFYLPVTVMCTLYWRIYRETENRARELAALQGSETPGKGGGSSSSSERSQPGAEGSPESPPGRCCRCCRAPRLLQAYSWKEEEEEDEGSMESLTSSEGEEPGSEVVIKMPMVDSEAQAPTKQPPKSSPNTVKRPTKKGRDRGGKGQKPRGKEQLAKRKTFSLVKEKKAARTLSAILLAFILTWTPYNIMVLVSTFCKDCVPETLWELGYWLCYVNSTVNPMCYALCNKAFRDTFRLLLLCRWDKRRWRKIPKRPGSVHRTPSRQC
M1 agonist conf: rat M1 muscarinic agonism, confirmation; shares compounds with M1 ag; CHO-M1 cells, Fluo-4 calcium fluorescence, agonist mode; actives lie on both sides; fluorescence change (max-min) at 10 µM; 1,700 compounds, 19% hits; AID 1488;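 active = fluorescence change differs from the solvent-only DMSO control mean at a set confidence level in both duplicate runs; inconclusive = differs from solvent-only control mean in just one of two runs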;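 also: an EC20 dose of acetylcholine follows compound addition during the same imaging run; raw fluorescence intensity difference in instrument units with no normalization to controls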
M4 agonist ctr: activates rat M4 receptor in counter-screen for M1 agonists. shares compounds with M1 ag. CHO M4/Gqi5 cells, Fluo-4 calcium fluorescence, agonist mode; actives lie on both sides. fluorescence change (max-min) at 10 µM. 1,700 compounds, 9% hits;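 active = fluorescence change differing from the plate's solvent-only control wells at 99.7% confidence in both duplicates, whether higher or lower; inconclusive = differs from solvent controls in only one of two duplicates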
Active calls of the source: *; u = inconclusive; x = no result given. A selection: hits, their analogues and other compounds. The true share with any hit is near 11%.

SMILES	S1P3 ag	D1 mod	S1P1 ag-PAM	M1 ag	M1 antag	M1 agonist conf	M4 agonist ctr
CCOc1ccc(NC(=O)Nc2ccc3nccnc3c2)cc1	-1	-0.64	19	9.6*	-0.85	-7.6	-49
O=C(NCc1nnc(SCC(=O)N2CCCC2)o1)c1ccccc1F	x	-0.47	x	-0.5	-1.1	x	x
Cn1cnnc1SCc1ccc(C#N)cc1	0	-0.065	-38	0.8	-0.016	x	x
COc1cccc(N2CCN(Cc3nc(N)nc(Nc4ccccc4)n3)CC2)c1	-1	-1.3	10	6.3*	-0.0044	-29	-45
CCc1ccc(-c2nc(CN3CCC(C(=O)NCCN(CC)c4ccccc4)CC3)c(C)o2)cc1	0	-1.4	11	1.1	0.46	x	x
CCCOc1ccc(C(=O)c2nc3c(n2O)CCCC3)cc1	0	0.95	-10	-1.5	-0.1	x	x
O=C(CN1c2cccc3cccc(c23)S1(=O)=O)NCc1ccc2c(c1)OCO2	-1	5.3*	7	21*	-4*	48	-18
Cc1ccc(-c2nn3c(-c4ccco4)nnc3c3ccccc23)cc1S(=O)(=O)NCC1CCCO1 (stereo not given)	-1	-0.51	-12	5.3*	-0.95	3.3	-30
Cn1c(=O)[nH]c(=O)c2c1nc(N1CCN(Cc3ccccc3)CC1)n2CCCc1ccccc1	-2	3.8	-24	0.034	-2.5	x	x
CCCCCC(=O)Nc1ccc(N2CCN(S(C)(=O)=O)CC2)cc1	-1	-0.18	8	-2.3*	-0.42	-0.16	-15
CCc1ccc(-c2nc(CN3CCCC(C(=O)O)C3)c(C)o2)cc1 (stereo not given)	-1	-0.054	-14	-0.67	-0.42	x	x
CCOC(=O)N1CCN(C(=O)c2nn(-c3cc(OC)cc(OC)c3)c(=O)c3ccccc23)CC1	64	-1.7	-15	6.4*	0.38	-2.2	u
COc1cccc(N2CCN(c3ncnc4c3cnn4-c3ccc(C)cc3C)CC2)c1	-3	-7.4*	6	9.7*	-1.2	-12	-31
Cc1ccccc1OCc1nc(-c2ccccc2)no1	-1	-1.1	x	-2.4*	-0.71	-9.1	-54
COc1ccc(Cl)c(Cn2c(NCCCO)nc3c2c(=O)n(C)c(=O)n3C)c1	1	1.8	-10	1.7	0.51	x	x
c1cn(-c2ncnc3sc4c(c23)CCCC4)cn1	-1	4.3	15	-0.31	0.55	x	x
CSCC[C@H](NC(=O)OC(C)(C)C)c1nnc(SCC(=O)Nc2ccc(C)cc2C)o1	x	x	x	0.69	-0.034	x	x
Cc1cc(-n2c(C)cc(C(=O)CSc3ncnc4ccccc34)c2C)no1	x	-3.2*	x	7*	-1.4	-5.4	u
Cc1cc(N2CCN(c3nc4ccccc4s3)CC2)n2ncnc2n1	0	-2.3	58*	3.6*	-1.4	8.4	u
COc1ccccc1C(=O)Nc1c(C)n(C)n(-c2ccccc2)c1=O	0	-1.1	-1	0.29	-0.033	x	x
Cc1ccc(Cl)cc1NC(=O)CC(O)(C(F)(F)F)C(F)(F)F	-2	-4.2*	x	11*	-2.5*	16	-3.4
COc1ccc(NC(=O)Nc2ccc3c(c2)N(C)C(=O)CS3)cc1OC	0	-3.9	-36	3.1*	-1.5	u	-28
Cn1c(NC(=O)c2cc(Cl)ccc2Cl)cc(=O)n(C)c1=O	1	0.46	-26	-0.89	-0.019	x	x
Cc1cc(Cl)ccc1OCC(=O)N1CCCCC1	-1	1.4	-9	2.2*	0.85	u	-29
Cc1ccc(OCC(=O)Nc2ccc(N3CCOCC3)cc2)cc1	-1	0.07	-6	0.45	-0.73	x	x
SMILES	S1P3 ag	D1 mod	S1P1 ag-PAM	M1 ag	M1 antag	M1 agonist conf	M4 agonist ctr
N#CCCn1cnc2c(=S)nc[nH]c21	0	x	9	0.02	-0.051	x	x
O=[n+]1c2c(n([O-])c3cc(F)c(N4CCCC4)cc31)CCC2	-1	0.23	-20	92*	0.51	632*	549*
Cc1nc2ccccc2n2c(O)c(CC(=O)O)cc12	0	-0.013	6	269*	-0.0013	1125*	1088*
Cc1noc(C)c1Cn1nc(C(=O)O)c2ccccc2c1=O	1	x	5	-0.71	-0.061	x	x
C=CCn1c2ccccc2c2nnc(SCc3ccc4nonc4c3)nc21	-1	1.2	-20	2.3*	0.36	-22	-45
O=C(O)c1cc(S(=O)(=O)Nc2ccc3c(c2)OCCO3)c(Cl)cc1Cl	1	-1.8	-13	-0.089	1.4	x	x
CCCCCCc1cc2cc(-c3nnc(-c4ccccc4O)o3)c(=O)oc2cc1O	0	x	-13	317*	3.3*	781*	843*
Cc1ccc(Nc2nc(N)nc(CSc3nnc(-c4ccncc4)o3)n2)cc1	0	-0.07	x	-0.28	0	x	x
COc1ccccc1N1CCN(C/C(O)=C(\C#N)c2nc(-c3ccccc3)cs2)CC1	0	-0.35	24	0.0038	0.044	x	x
COc1cccc(-c2nc(-c3ccccn3)no2)c1OC	-1	x	8	0.17	0.21	x	x
CCOC(=O)c1c(C)c(C(=O)N(C)C2CCCCC2)c(C)n1C	0	-1.2	4	0.42	0.6	x	x
CCNC(=O)CC1C(=O)N(c2ccccc2)C(=O)N1Cc1ccc(OC)cc1 (stereo not given)	x	0.0012	x	-0.76	0.12	x	x
CCOC(=O)CSc1nnc(CNC(=O)c2ccco2)n1C	0	-1.1	4	0.5	-0.14	x	x
CCOc1cc(C(=O)Nc2ccc(N3CCN(S(C)(=O)=O)CC3)cc2)cc(OCC)c1OCC	0	0.73	x	0.01	0.055	x	x
COC(=O)CCC(=O)Nc1ccc(NC(C)=O)cc1	-1	-0.84	0	5.5*	-1.9	-8.9	-31
COc1ccccc1N1CCN(C(c2cc3ccc(C)cc3[nH]c2=O)c2nnnn2C2CCCC2)CC1 (stereo not given)	0	-0.56	-35	-2.5*	1.3	u	-60
CC(C)c1nc(-c2c(N)n(C)c(=O)n(C)c2=O)sc1C(=O)C(C)(C)C	1	x	-23	-0.059	0.49	x	x

From PubChem BioAssay
